This is an account of results in PMC4229023 (Biomacromolecules, 2014).

A short description of series [1]: Maximum tolerated dose study. It counts as in vivo, CD-1 mice. A digest of the protocol: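 Body weight and survival were checked daily for 2 weeks. MTD was taken as the highest dose causing neither more than 15% body-weight loss nor any death within 2 weeks.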
Series [2] can be described thus: Plasma pharmacokinetics. The format is in vivo. As to conditions: 5 mg DOX/kg i.v., female BALB/c mice.
In series [3] the test system is 4T1.2 mouse breast cancer cell line. As to the kind of experiment: MTT cytotoxicity. The format is cell-based. The settings on record: 4T1.2 cells.
The test system of series [4] is HCT-116 human colon carcinoma cell line. Kind of series: MTT cytotoxicity. The format is cell-based. As to conditions: HCT-116 cells.
Series [5] has as its system PC-3 xenografts. The settings on record: cited from earlier work.

Take `COc1cccc2c1C(=O)c1c(O)c3c(c(O)c1C2=O)C[C@@](O)(C(=O)CO)C[C@@H]3O[C@H]1C[C@H](N)[C@H](O)[C@H](C)O1` [DOX, Doxorubicin]: in series [1] (10 mg/kg DOX), the tolerability result is “well tolerated”. For the same compound, the “decrease in the body weight” value in series [1] (15 mg DOX/kg) is recorded as > 15%. In addition, the Animal death result in series [1] (15 mg DOX/kg i.v., n = 4, listed as free DOX) is listed as “death of all treated mice”. The “maximum tolerated dose (MTD)” value in series [1] (DOX dose, single i.v. dose, female CD-1 mice, 2 weeks) was ~10 mg/kg. Moreover, in series [2], the peak concentration (Cmax) stood at 3590 ng/mL and the Vd amounted to 7.34 L/kg. Besides, the T1/2 in series [2] (noncompartmental) was found to be 1.74 h. Besides, in series [2] (plasma), the AUC0-inf amounted to 3430 ng·h/mL.
Turning to `CC(C)=CCC/C(C)=C/CC/C(C)=C/CSc1ccccc1C(=O)O` [FTS, S-trans, trans-farnesylthiosalicylic acid], the “cytotoxicity of drug-free carriers and FTS” value in series [3] and in series [4] was “inhibited the tumor cell growth in a concentration-dependent manner” each time.
As for `CCCCCCCCCCCCCCCCCCN1C(=CC=CC=CC2=[N+](CCCCCCCCCCCCCCCCCC)c3ccccc3C2(C)C)C(C)(C)c2ccccc21.[O-][Cl+3]([O-])([O-])[O-]` [free DiD dye, 1,1′-dioctadecyl-3,3,3′,3′-tetramethylindodicarbocyanine perchlorate], the “tumor accumulation (NIRF imaging)” value in series [5] is on record as “No obvious tumor accumulation”.
